Laboratory results taken from ChEMBL document CHEMBL5036376, “C20-nor-Abietane and Three Abietane Diterpenoids from Plectranthus mutabilis Leaves as P-Glycoprotein Modulators” (ACS Med Chem Lett, 2022).

Key:
[1] = molecular target: T1, ATP-dependent translocase ABCB1 (Homo sapiens, UniProt P08183); experiment: Stimulation of P-gp in human multi drug resistant NCI-H460/R cells assessed as decrease in Rho123 accumulation by measuring mean fluorescence intensity at 10 uM incubated for 30 mins in presence of rhodamine 123by flow cytometry; conditions: nci-h460, 0.5 h
T1 sequence (P08183 whole entry): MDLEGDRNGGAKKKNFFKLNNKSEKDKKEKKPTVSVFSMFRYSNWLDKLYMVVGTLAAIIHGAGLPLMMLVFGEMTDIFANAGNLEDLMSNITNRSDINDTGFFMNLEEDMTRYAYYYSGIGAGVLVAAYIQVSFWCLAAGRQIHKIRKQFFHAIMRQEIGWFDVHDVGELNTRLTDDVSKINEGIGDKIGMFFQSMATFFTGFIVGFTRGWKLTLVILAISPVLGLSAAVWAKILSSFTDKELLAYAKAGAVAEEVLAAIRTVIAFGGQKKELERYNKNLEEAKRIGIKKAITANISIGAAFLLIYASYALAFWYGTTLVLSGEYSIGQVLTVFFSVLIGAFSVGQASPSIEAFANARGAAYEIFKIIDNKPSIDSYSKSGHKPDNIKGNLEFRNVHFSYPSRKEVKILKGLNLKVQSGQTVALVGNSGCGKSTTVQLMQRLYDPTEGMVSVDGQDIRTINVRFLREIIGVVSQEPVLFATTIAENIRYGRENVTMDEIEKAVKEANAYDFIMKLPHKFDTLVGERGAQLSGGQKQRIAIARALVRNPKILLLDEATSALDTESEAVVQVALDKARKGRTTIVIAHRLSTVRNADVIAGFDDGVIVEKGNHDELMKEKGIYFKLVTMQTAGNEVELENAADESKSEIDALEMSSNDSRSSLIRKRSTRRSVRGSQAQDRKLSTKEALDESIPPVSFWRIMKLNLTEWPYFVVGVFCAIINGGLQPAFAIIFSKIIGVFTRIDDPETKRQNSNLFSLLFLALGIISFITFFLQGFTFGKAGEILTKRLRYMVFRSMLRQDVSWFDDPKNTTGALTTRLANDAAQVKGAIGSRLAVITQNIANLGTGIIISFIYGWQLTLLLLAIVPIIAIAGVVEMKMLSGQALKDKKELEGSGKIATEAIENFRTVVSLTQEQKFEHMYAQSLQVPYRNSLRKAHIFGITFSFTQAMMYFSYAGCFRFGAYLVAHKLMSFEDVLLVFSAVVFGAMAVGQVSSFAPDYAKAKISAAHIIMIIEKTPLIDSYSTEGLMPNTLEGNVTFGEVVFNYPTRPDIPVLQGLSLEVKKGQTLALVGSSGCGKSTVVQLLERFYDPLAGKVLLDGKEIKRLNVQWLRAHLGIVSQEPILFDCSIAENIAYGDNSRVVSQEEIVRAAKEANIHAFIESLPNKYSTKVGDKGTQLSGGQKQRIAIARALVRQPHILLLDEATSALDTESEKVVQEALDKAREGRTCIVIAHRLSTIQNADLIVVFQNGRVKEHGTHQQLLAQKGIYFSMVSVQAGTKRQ
Procedure, shortened: (§1)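 NCI-H460/R (P-gp-overexpressing NSCLC) cells exposed to the test agent together with Rho123 for 30 min; mean fluorescence intensity (MFI) read. Untreated NCI-H460/R serve as MDR control and parental NCI-H460 as sensitive control. FAR = MFI treated/MFI MDR control; SI = MFI treated × 100/MFI sensitive control; mean ± SE. Tariquidar is the P-gp inhibition positive control.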

[2] = Selectivity index, ratio of mean fluorescence intensity for stimulation of P-gp in human multidrug resistant NCI-H460/R cells to mean fluorescence intensity for stimulation of P-gp in human NCI-H460 cells assessed as decrease in Rho123 accumulation at 10 uM for 30 mins; assay type: functional; conditions: 0.5 h
[3] = molecular target: T1, ATP-dependent translocase ABCB1; experiment: Stimulation of P-gp in human multi-drug resistant NCI-H460/R cells assessed as decrease in Rho123 accumulation by measuring mean fluorescence intensity at 5 uM incubated for 30 mins in presence of rhodamine 123 by flow cytometry; conditions: nci-h460, 0.5 h; procedure, shortened: as §1
NCI-H460 [4] = experiment: Anticancer activity against human multi-drug resistant NCI-H460/R cells assessed as reduction in cell viability measured after 72 hrs by MTT assay; assay type: functional, cell-based; conditions: NCI-H460, 72 h
Procedure, shortened: (§2)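 MTT read-out of metabolic activity (viability) in sensitive NSCLC NCI-H460, its P-gp-overexpressing MDR subline NCI-H460/R and normal embryonic lung fibroblasts MRC-5. Isolated diterpenes were tested at 2, 5, 10, 20 and 50 μM and acetone extract at 2, 5, 10, 20 and 50 μg/mL. IC50 was reported in μM for compounds and μg/mL for extract.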

[5] = Selectivity index, ratio of IC50 for cytotoxicity against human MRC-5 cells to of IC50 for anticancer activity against human NCI-H460 cells; assay type: toxicity, cell-based; conditions: for selectivity ratio: MRC-5 cells versus NCI-H460 cells, read-out: Ratio IC50
Procedure, shortened: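 Selectivity index is the MRC-5 IC50 divided by the NCI-H460 IC50. Both come from MTT viability assays over 2–50 μM (compounds) or 2–50 μg/mL (extract).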

NCI-H460 [6] = experiment: Anticancer activity against human NCI-H460 cells assessed as reduction in cell viability measured after 72 hrs by MTT assay; assay type: functional, cell-based; conditions: NCI-H460, 72 h; procedure, shortened: as §2
[7] = molecular target: T1, ATP-dependent translocase ABCB1; experiment: Stimulation of P-gp in human multidrug resistant NCI-H460/R cells assessed as fluorescence activity ratio at 5 uM for 72 mins by Rho123 accumulation assay relative to control; conditions: nci-h460, 1.2 h
MRC5 = experiment: Cytotoxicity against human MRC-5 cells assessed as reduction in cell viability measured after 72 hrs by MTT assay; assay type: cell-based; conditions: MRC5, 72 h; procedure, shortened: as §2
[8] = Selectivity index, ratio of mean fluorescence intensity for stimulation of P-gp in human multidrug resistant NCI-H460/R cells to mean fluorescence intensity for stimulation of P-gp in human NCI-H460 cells assessed as decrease in Rho123 accumulation at 5 uM for 30 mins; assay type: functional; conditions: 0.5 h
[9] = molecular target: T1, ATP-dependent translocase ABCB1; experiment: Stimulation of P-gp in human multidrug resistant NCI-H460/R cells assessed as decrease in Rho123 accumulation by measuring mean fluorescence intensity at 5 uM incubated for 72 hrs followed by rhodamine 123 measured after 30 mins by flow cytometry; conditions: nci-h460, 72.5 h
Procedure, shortened: (§3)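 NCI-H460/R cells treated with the test agent for 72 h, then loaded with Rho123 for 30 min; intracellular mean fluorescence intensity (MFI) measured. References are untreated NCI-H460/R (MDR control) and parental NCI-H460 (sensitive control). FAR = MFI treated/MFI MDR control; SI = MFI treated × 100/MFI sensitive control; mean ± SE. Tariquidar is the P-gp inhibitor comparator.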

[10] = molecular target: T1, ATP-dependent translocase ABCB1; experiment: Stimulation of P-gp in human multidrug resistant NCI-H460/R cells assessed as decrease in Rho123 accumulation by measuring mean fluorescence intensity at 10 uM incubated for 72 hrs followed by rhodamine 123 measured after 30 mins by flow cytometry; conditions: nci-h460, 72.5 h; procedure, shortened: as §3
[11] = molecular target: T1, ATP-dependent translocase ABCB1; experiment: Stimulation of P-gp in human multidrug resistant NCI-H460/R cells assessed as fluorescence activity ratio at 10 uM for 72 mins by Rho123 accumulation assay relative to control; conditions: nci-h460, 1.2 h
[12] = Selectivity index, ratio of mean fluorescence intensity for stimulation of P-gp in human multidrug resistant NCI-H460/R cells to mean fluorescence intensity for stimulation of P-gp in human NCI-H460 cells assessed as decrease in Rho123 accumulation at 5 uM for 72 mins; assay type: functional; conditions: 1.2 h
[13] = molecular target: T1, ATP-dependent translocase ABCB1; experiment: Stimulation of P-gp in human multidrug resistant NCI-H460/R cells assessed as fluorescence activity ratio at 5 uM for 30 mins by Rho123 accumulation assay relative to control; conditions: nci-h460, 0.5 h
[14] = Selectivity index, ratio of mean fluorescence intensity for stimulation of P-gp in human multidrug resistant NCI-H460/R cells to mean fluorescence intensity for stimulation of P-gp in human NCI-H460 cells assessed as decrease in Rho123 accumulation at 10 uM for 72 mins; assay type: functional; conditions: 1.2 h
[15] = molecular target: T1, ATP-dependent translocase ABCB1; experiment: Stimulation of P-gp in human multidrug resistant NCI-H460/R cells assessed as fluorescence activity ratio at 10 uM for 30 mins by Rho123 accumulation assay relative to control; conditions: nci-h460, 0.5 h
[16] = molecular target: T1, ATP-dependent translocase ABCB1; experiment: Stimulation of P-gp in human multidrug resistant NCI-H460/R cells assessed as decrease in Rho123 accumulation by measuring mean fluorescence intensity at 0.05 uM incubated for 72 hour followed by rhodamine 123 measured after 30 mins by flow cytometry; conditions: nci-h460, 72 h; procedure, shortened: as §3
[17] = Selectivity index, ratio of mean fluorescence intensity for stimulation of P-gp in human multidrug resistant NCI-H460/R cells to mean fluorescence intensity for stimulation of P-gp in human NCI-H460 cells assessed as decrease in Rho123 accumulation at 0.05 uM for […]; assay type: functional
[18] = molecular target: T1, ATP-dependent translocase ABCB1; experiment: Stimulation of P-gp in human multi-drug resistant NCI-H460/R cells assessed as decrease in Rho123 accumulation by measuring mean fluorescence intensity at 50 uM incubated for 30 mins in presence of rhodamine 123 by flow cytometry; conditions: nci-h460, 0.5 h; procedure, shortened: as §1
[19] = molecular target: T1, ATP-dependent translocase ABCB1; experiment: Stimulation of P-gp in human multidrug resistant NCI-H460/R cells assessed as fluorescence activity ratio at 50 uM for 30 mins by Rho123 accumulation assay relative to control; conditions: nci-h460, 0.5 h
Procedure, shortened: (§4)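 Rho123 and test agent given together to NCI-H460/R cells for 30 min, then mean fluorescence intensity (MFI) read. FAR = MFI of treated MDR cells / MFI of untreated MDR cells. SI = (MFI of treated MDR cells × 100) / MFI of untreated sensitive NCI-H460 cells. Tariquidar was the P-gp inhibition control. Mean ± SE.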

[20] = Selectivity index, ratio of mean fluorescence intensity for stimulation of P-gp in human multidrug resistant NCI-H460/R cells to mean fluorescence intensity for stimulation of P-gp in human NCI-H460 cells assessed as decrease in Rho123 accumulation at 50 uM for 30 mins; assay type: functional; conditions: 0.5 h; procedure, shortened: as §4
[21] = molecular target: T1, ATP-dependent translocase ABCB1; experiment: Stimulation of P-gp in human multidrug resistant NCI-H460/R cells assessed as fluorescence activity ratio at 0.05 uM […] by Rho123 accumulation assay relative to control; conditions: nci-h460, 1.2 h

| SMILES | Flu intensity [1] | Selectivity Index [2] | Flu intensity [3] | IC50 (NCI-H460 [4]) [µM] | selectivity ratio [5] | IC50 (NCI-H460 [6]) [µM] | Ratio [7] | IC50 (MRC5) [µM] | Selectivity Index [8] | Flu intensity [9] | Flu intensity [10] | Ratio [11] | Selectivity Index [12] | Ratio [13] | Selectivity Index [14] | Ratio [15] | further results |
| --- | --- | --- | --- | --- | --- | --- | --- | --- | --- | --- | --- | --- | --- | --- | --- | --- | --- |
| CC(C)c1c(O)c(O)c2c(c1O)C(=O)C(O)=C1C(C)(C)CCC[C@@]12C | 253 | 11.76 | 1258.8 | 14.5 | 2.5 | 14.1 | 0.21 | 35.5 | 58.52 | 173.5 | 109.7 | 0.14 | 7 | 2.45 | 4.43 | 0.49 |  |
| CC(C)C1=C(O)C(=O)C2=C(C(=O)C(O)=C3C(C)(C)CCC[C@]23C)C1=O | 991.3 | 46.09 | 669.6 | 20.4 | 2 | 23 | 0.34 | 44.1 | 31.13 | 277.3 | 242 | 0.3 | 11.18 | 1.3 | 9.76 | 1.93 |  |
| CC(C)c1cc2c(c(O)c1O)[C@@]1(O)CCCC(C)(C)[C@@H]1C(=O)C2=O | 573 | 26.64 | 595.3 | > 50 |  | > 50 | 0.33 | > 50 | 27.68 | 265.9 | 254.5 | 0.31 | 10.72 | 1.16 | 10.26 | 1.12 | Ratio IC50 [5]: Not Active |
| CC(C)C1=C(O)C(=O)[C@@]23O[C@@]2(C(=O)C(O)=C2C(C)(C)CCC[C@@]23C)C1=O | 666.1 | 30.97 | 711.6 | 17.3 | 2 | 20.2 | 0.36 | 40.2 | 33.08 | 289.7 | 276.6 | 0.34 | 11.68 | 1.39 | 11.16 | 1.3 |  |
| COc1cccc2c1C(=O)c1c(O)c3c(c(O)c1C2=O)C[C@@](O)(C(=O)CO)C[C@@H]3O[C@H]1C[C@H](N)[C@H](O)[C@H](C)O1 [DOXORUBICIN] |  |  |  | 1.62 |  |  |  |  |  |  |  |  |  |  |  |  |  |
| CC(=O)O[C@H]1C(=O)[C@@]2(C)[C@H]([C@H](OC(=O)c3ccccc3)[C@]3(O)C[C@H](OC(=O)[C@H](O)[C@@H](NC(=O)c4ccccc4)c4ccccc4)C(C)=C1C3(C)C)[C@]1(OC(C)=O)CO[C@@H]1C[C@@H]2O [PACLITAXEL] |  |  |  | 0.117 | 872 | 0.0006 |  | 0.523 |  |  |  |  |  |  |  |  |  |
| COc1cc2c(cc1OC)CN(CCc1ccc(NC(=O)c3cc(OC)c(OC)cc3NC(=O)c3cnc4ccccc4c3)cc1)CC2 [TARIQUIDAR] |  |  |  |  |  |  |  |  |  |  |  |  |  |  |  |  | Flu intensity [16]: 3004; Selectivity Index [17]: 121.16; Flu intensity [18]: 3004; Ratio [19]: 3.7; Selectivity Index [20]: 121.16; Ratio [21]: 3.7 |
